Measured values gathered from unrelated publications.
SLC18A2: Synaptic vesicular amine transporter (SLC18A2, Homo sapiens, UniProt Q05940)
ADRA2A: Alpha-2A adrenergic receptor (ADRA2A, Homo sapiens, UniProt P08913)
LATS1: Serine/threonine-protein kinase LATS1 (LATS1, Homo sapiens, UniProt O95835)

SMILES	target	assay	setting	measurement	result
CC(C)(C(=O)O)c1ccc(C(O)CCCN2CCC(C(O)(c3ccccc3)c3ccccc3)CC2)cc1 (stereo not drawn)	Carbonic anhydrase 1 (CA1, Homo sapiens, UniProt P00915)	enzyme activity, inhibitor, absorbance	pH 7.4	IC50	19300 nM
Cc1cnc(Nc2ccc(OCCN3CCCC3)cc2)nc1Nc1cccc(S(=O)(=O)NC(C)(C)C)c1	SLC18A2	transporter uptake, inhibitor, radiometric	cell membranes	IC50	418 nM
Cc1cc(Oc2ncccc2CN2CCN(c3ccc(F)cc3F)CC2)ccc1-c1c(C)c(=O)[nH]c(=O)n1C	ADRA2A	ligand displacement, radioligand		Ki	326 nM
Cc1cc(-c2ccnc3[nH]cc(F)c23)cc(F)c1[C@@]1(O)[C@H](C)CN(C2CCS(=O)(=O)CC2)C[C@@H]1C	LATS1	binding, TR-FRET		Kd	2.5 nM
CCc1nn(CCCN2CCN(c3cccc(Cl)c3)CC2)c(=O)n1CCOc1ccccc1	SLC18A2	transporter uptake, inhibitor, radiometric	cell membranes	IC50	667 nM
Clc1ccc(C2(c3ccc(-c4ccnc5[nH]ccc45)cc3)CCNCC2)cc1	LATS1	target engagement in cells, BRET		IC50	2230 nM
CC(C)(C)NC(=O)C1CCN(Cc2cccc(NC(=O)c3ccc(F)cc3)c2)CC1	Atypical chemokine receptor 3 (ACKR3, Homo sapiens, UniProt P25106)	β-arrestin recruitment, agonist, luciferase		EC50	10 nM
Cc1cc(C#CC2(O)CCCCC2)cc2c1cc(C(=O)O)n2-c1ccccc1	Microphthalmia-associated transcription factor (Homo sapiens, UniProt O75030)	binding, ITC		Kd	3500 nM
COc1cc(C)c(/C=C/C(C)=C/C=C/C(C)=C/C(=O)O)c(C)c1C	Carbonic anhydrase 2 (CA2, Homo sapiens, UniProt P00918)	enzyme activity, inhibitor, absorbance	pH 7.4	IC50	12600 nM
Cc1cc(-c2ccnc3[nH]cc(F)c23)cc(F)c1[C@@]1(O)[C@H](C)CN(C(=O)CN)C[C@@H]1C	LATS1	target engagement in cells, BRET		IC50	6.1 nM
Cc1cc(Oc2ncccc2CN2CCN(c3ncccc3C(F)(F)F)CC2)ccc1-c1c(C)c(=O)[nH]c(=O)n1C	ADRA2A	ligand displacement, radioligand		Ki	47.4 nM
O=C1Cc2cc(CCN3CCN(c4nsc5ccccc45)CC3)c(Cl)cc2N1	SLC18A2	transporter uptake, inhibitor, radiometric	cell membranes	IC50	15 nM
CC1CNCCC1(O)c1ccc(-c2ccnc3[nH]cc(F)c23)cc1 (stereo not drawn)	LATS1	enzyme activity, inhibitor, radiometric		IC50	9.8 nM
Cc1cc(Oc2ncccc2CN2CCN(c3ccc(C(F)(F)F)cn3)CC2)ccc1-c1c(C)c(=O)[nH]c(=O)n1C	ADRA2A	ligand displacement, radioligand		Ki	1280 nM
O=C(CCCN1CCC(O)(c2ccc(Br)cc2)CC1)c1ccc(F)cc1	SLC18A2	transporter uptake, inhibitor		IC50	92 nM
Cc1ccc(N2CCN(Cc3cccnc3Oc3ccc(-c4c(C)c(=O)[nH]c(=O)n4C)c(C)c3)CC2)cc1C	ADRA2A	ligand displacement, radioligand		Ki	546 nM
O=C(c1ccc(OCCN2CCCCC2)cc1)c1c(-c2ccc(O)cc2)sc2cc(O)ccc12	SLC18A2	transporter uptake, inhibitor, radiometric	cell membranes	IC50	127 nM
Cc1cc(Oc2ncccc2CN2CCN(c3cccc(Cl)c3Cl)CC2)ccc1-c1c(C)c(=O)[nH]c(=O)n1C	ADRA2A	ligand displacement, radioligand		Ki	214 nM
CC(C)C[C@H](NC(=O)[C@H](CC(C)C)NC(=O)[C@H](Cc1c[nH]c2ccccc12)NC(=O)[C@H](CCC(N)=O)NC(=O)[C@@H](NC(=O)[C@H](Cc1ccccc1)NC(=O)[C@H](CC(=O)O)NC(=O)[C@H](CCC(N)=O)NC(=O)[C@H](C)NC(=O)[C@H](C)NC(=O)[C@H](CCCNC(=N)N)NC(=O)[C@H](CCC(=O)O)NC(=O)[C@H](CC(=O)O)NC(=O)[C@H](CC(C)C)NC(=O)[C@H](Cc1ccc(O)cc1)NC(=O)[C@H](CCCCN)NC(=O)[C@H](CO)NC(=O)[C@H](Cc1ccc(O)cc1)NC(=O)[C@H](CC(=O)O)NC(=O)[C@H](CO)NC(=O)[C@@H](NC(=O)[C@H](Cc1ccccc1)NC(=O)[C@@H](NC(=O)CNC(=O)[C@H](CCC(N)=O)NC(=O)C(C)(C)NC(=O)[C@@H](N)Cc1c[nH]cn1)[C@@H](C)O)[C@@H](C)O)C(C)C)C(=O)N[C@@H](CC(=O)O)C(=O)NCC(=O)NCC(=O)N1CCC[C@H]1C(=O)N[C@@H](CO)C(=O)N[C@@H](CC(C)C)C(=O)N[C@@H](CCCNC(=N)N)C(=O)N[C@@H](Cc1c[nH]cn1)C(=O)N[C@@H](Cc1ccc(O)cc1)C(=O)N[C@@H](CC(C)C)C(=O)N[C@@H](CC(N)=O)C(=O)N[C@@H](CC(C)C)C(=O)N[C@H](C(=O)N[C@H](C(=O)N[C@@H](CCCNC(=N)N)C(=O)N[C@@H](CCC(N)=O)C(=O)N[C@@H](CCCNC(=N)N)C(=O)N[C@@H](Cc1ccc(O)cc1)C(N)=O)[C@@H](C)O)C(C)C	Gastric inhibitory polypeptide receptor (GIPR, Homo sapiens, UniProt P48546)	reporter gene, agonist, luciferase		EC50	0.28 nM
Cc1cc(Oc2ncccc2CN2CCN(Cc3ccc(F)cc3)CC2)ccc1-c1c(C)c(=O)[nH]c(=O)n1C	ADRA2A	ligand displacement, radioligand		Ki	2210 nM
CC(C)NCC(O)COc1ccc(COCCOC(C)C)cc1 (stereo not drawn)	SLC18A2	transporter uptake, inhibitor		IC50	7540 nM
